Results reported in ChEMBL document CHEMBL2016522, “Discovery and Hit-to-Lead Optimization of Non-ATP Competitive MK2 (MAPKAPK2) Inhibitors” (ACS Med Chem Lett, 2011).

Columns and labels:
[1] = Cytotoxicity against human SW1353 cells after 30 mins by ATP-dependent luciferase luminescence assay; format: cell-based
[2] = molecular target: T1, MAP kinase-activated protein kinase 2 (Homo sapiens, UniProt P49137); experiment: Inhibition of MK2-mediated HSP27 phosphorylation in IL-1beta stimulated human SW1353 cells incubated for 30 mins prior to IL-1beta-stimulation measured after 27 mins by ELISA; format: cell-based
T1 sequence (P49137 whole entry): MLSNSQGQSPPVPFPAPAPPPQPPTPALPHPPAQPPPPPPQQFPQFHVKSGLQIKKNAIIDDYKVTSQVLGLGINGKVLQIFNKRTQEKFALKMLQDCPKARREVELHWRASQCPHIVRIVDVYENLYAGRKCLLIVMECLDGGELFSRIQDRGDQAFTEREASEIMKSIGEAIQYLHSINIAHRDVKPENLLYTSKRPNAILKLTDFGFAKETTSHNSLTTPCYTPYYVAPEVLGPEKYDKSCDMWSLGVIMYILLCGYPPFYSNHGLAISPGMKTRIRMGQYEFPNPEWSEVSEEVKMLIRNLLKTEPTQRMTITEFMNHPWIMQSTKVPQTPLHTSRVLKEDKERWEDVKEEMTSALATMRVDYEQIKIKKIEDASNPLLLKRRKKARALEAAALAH

[3] = molecular target: T1, MAP kinase-activated protein kinase 2; experiment: Inhibition of MK2 using Acam peptide as substrate incubated for 30 mins prior to substrate addition measured after 10 mins using 100 uM ATP by DELFIA assay
[4] = AUC (0 to 6 hrs) in rat at 10 mg/kg, po; format: ADME, organism-based; parameters: time < 6 hr, dose 10 mg/kg, route oral; settings: plasma
Procedure, shortened: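 Single oral dose of 10 mg/kg in rats. Plasma exposure is reported as AUC in nM h.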

[5] = organism: Homo sapiens; experiment: (§1) Inhibition of IL1beta-stimulated MMP13 secretion in human primary chondrocytes incubated for 30 mins prior to IL1beta-stimulation measured after 24 hrs by ELISA; format: functional, cell-based
Procedure, shortened: (§2)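 Cells are treated with a range of compound concentrations, then stimulated with IL1-β, and secreted MMP-13 is measured. Two cell systems are used: the SW1353 line and human primary chondrocytes derived from osteoarthritis tissue. Each data point is the average, with standard error, of duplicate samples.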

[6] = tested on: THP-1; experiment: Antiinflammatory activity in human THP1 cells assessed as inhibition of LPS-induced TNFalpha production incubated for 30 mins prior to LPS-challenge measured after 3 hrs by ELISA; format: functional, cell-based
Procedure, shortened: (§3)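 Human THP1 acute monocytic leukemia cells are treated with a range of compound concentrations and stimulated with LPS. Secreted TNFα or IL6 is then measured. Each data point is the average, with standard error, of duplicate samples.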

[7] = tested on: SW1353; experiment: Inhibition of IL1beta-stimulated MMP13 secretion in human SW1353 cells incubated for 30 mins prior to IL1beta-stimulation measured after 24 hrs by ELISA; format: functional, cell-based; procedure, shortened: as §2
[8] = tested on: THP-1; experiment: Antiinflammatory activity in human THP1 cells assessed as inhibition of LPS-induced IL6 production incubated for 30 mins prior to LPS-challenge measured after 18 hrs by immunoabsorbent-based electrochemical luminescence assay; format: functional, cell-based; procedure, shortened: as §3
[9] = molecular target: Casein kinase I isoform gamma-3 (Homo sapiens) (UniProt Q9Y6M4); experiment: Inhibition of human CK1gamma3 at 10 uM
Chain of Casein kinase I isoform gamma-3 (Homo sapiens) (Q9Y6M4 whole entry, looked up, canonical isoform): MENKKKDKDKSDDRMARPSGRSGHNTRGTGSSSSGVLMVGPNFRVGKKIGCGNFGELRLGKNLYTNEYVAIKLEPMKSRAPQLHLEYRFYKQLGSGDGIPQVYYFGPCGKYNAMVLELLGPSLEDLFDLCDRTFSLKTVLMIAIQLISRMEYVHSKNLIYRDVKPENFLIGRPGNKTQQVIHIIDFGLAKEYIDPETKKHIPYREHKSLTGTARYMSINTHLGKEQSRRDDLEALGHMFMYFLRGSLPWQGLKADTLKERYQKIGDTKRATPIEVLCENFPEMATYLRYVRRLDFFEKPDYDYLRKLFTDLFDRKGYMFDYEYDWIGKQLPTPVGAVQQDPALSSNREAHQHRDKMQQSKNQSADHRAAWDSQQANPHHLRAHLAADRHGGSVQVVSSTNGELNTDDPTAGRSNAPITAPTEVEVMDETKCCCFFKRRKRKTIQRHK

[10] = molecular target: Calcium/calmodulin-dependent protein kinase type IV (Homo sapiens, UniProt Q16566); experiment: Inhibition of human CAMK4
Chain of Calcium/calmodulin-dependent protein kinase type IV (Q16566 whole entry): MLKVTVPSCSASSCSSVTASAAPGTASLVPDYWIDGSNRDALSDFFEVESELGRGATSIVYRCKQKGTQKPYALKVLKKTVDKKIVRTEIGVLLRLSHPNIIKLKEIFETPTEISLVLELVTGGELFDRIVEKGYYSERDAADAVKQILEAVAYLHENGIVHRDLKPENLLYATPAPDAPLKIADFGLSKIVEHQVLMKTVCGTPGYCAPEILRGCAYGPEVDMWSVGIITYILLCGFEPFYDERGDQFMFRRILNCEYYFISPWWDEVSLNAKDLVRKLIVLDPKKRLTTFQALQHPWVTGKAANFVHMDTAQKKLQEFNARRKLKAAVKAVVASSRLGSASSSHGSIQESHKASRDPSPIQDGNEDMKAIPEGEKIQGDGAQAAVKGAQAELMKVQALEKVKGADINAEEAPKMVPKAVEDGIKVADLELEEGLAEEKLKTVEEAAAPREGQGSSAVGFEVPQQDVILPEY

[11] = molecular target: Interleukin-1 receptor-associated kinase 4 (Homo sapiens, UniProt Q9NWZ3); experiment: Inhibition of human IRAK4
Chain of Interleukin-1 receptor-associated kinase 4 (Q9NWZ3 whole entry): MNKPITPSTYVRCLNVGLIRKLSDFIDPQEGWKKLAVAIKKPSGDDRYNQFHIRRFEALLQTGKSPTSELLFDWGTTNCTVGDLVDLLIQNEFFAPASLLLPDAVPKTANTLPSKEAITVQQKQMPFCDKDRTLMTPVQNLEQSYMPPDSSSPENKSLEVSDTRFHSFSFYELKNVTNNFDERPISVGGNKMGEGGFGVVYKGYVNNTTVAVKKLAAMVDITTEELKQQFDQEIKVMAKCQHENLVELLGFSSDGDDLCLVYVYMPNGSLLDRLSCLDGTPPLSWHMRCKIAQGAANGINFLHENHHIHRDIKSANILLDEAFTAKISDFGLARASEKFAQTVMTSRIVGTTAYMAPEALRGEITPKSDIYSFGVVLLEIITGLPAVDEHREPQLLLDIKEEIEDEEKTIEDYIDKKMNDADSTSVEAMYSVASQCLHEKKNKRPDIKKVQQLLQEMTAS

[12] = molecular target: Rho-associated protein kinase 2 (Homo sapiens, UniProt O75116); experiment: Inhibition of human ROCK2
[13] = molecular target: Hepatocyte growth factor receptor (Homo sapiens, UniProt P08581); experiment: Inhibition of human MET
[14] = molecular target: Testis-specific serine/threonine-protein kinase 2 (Homo sapiens, UniProt Q96PF2); experiment: Inhibition of human TSSK2
[15] = molecular target: RAC-alpha serine/threonine-protein kinase (Homo sapiens, UniProt P31749); experiment: Inhibition of human AKT1
[16] = molecular target: Tyrosine-protein kinase Lck (Homo sapiens, UniProt P06239); experiment: Inhibition of human LCK
[17] = Solubility of the compound; format: physicochemical
[18] = molecular target: Casein kinase I isoform delta (Homo sapiens, UniProt P48730); experiment: Inhibition of human CSNK1D
Chain of Casein kinase I isoform delta (P48730 whole entry, canonical isoform): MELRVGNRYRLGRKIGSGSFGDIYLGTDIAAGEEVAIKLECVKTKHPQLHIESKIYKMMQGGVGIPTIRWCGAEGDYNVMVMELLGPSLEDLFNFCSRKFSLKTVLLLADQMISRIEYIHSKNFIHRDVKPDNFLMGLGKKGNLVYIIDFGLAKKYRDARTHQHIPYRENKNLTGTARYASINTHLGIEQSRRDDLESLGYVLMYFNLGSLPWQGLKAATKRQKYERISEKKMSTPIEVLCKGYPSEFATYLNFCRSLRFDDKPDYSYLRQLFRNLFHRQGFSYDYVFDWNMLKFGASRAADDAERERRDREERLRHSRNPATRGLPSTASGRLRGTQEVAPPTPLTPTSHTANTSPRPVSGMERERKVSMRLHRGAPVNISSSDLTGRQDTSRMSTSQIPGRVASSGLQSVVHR

[19] = molecular target: Insulin-like growth factor 1 receptor (Homo sapiens, UniProt P08069); experiment: Inhibition of human IGF1R
[20] = molecular target: Serine/threonine-protein kinase Chk1 (Homo sapiens, UniProt O14757); experiment: Inhibition of human CHK1
[21] = molecular target: T1, MAP kinase-activated protein kinase 2; experiment: Inhibition of MK2 using Acam peptide as substrate incubated for 30 mins prior to substrate addition measured after 10 mins using 2 uM ATP by DELFIA assay
[22] = molecular target: Serine/threonine-protein kinase 3 (Homo sapiens, UniProt Q13188); experiment: Inhibition of human MST2
Chain of Serine/threonine-protein kinase 3 (Q13188 whole entry): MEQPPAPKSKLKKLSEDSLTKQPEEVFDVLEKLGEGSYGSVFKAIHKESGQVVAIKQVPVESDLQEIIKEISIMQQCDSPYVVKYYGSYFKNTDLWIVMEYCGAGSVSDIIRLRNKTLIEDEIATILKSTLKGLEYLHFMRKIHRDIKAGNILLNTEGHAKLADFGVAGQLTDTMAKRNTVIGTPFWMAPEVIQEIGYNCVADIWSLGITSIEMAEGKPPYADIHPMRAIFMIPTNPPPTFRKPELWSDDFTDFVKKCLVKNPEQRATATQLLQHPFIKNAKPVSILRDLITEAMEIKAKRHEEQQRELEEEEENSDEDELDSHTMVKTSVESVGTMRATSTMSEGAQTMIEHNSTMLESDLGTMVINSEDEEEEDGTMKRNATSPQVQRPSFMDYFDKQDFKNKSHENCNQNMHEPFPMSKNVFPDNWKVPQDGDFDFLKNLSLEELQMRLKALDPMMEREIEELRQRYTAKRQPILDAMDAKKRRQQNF

[23] = molecular target: Inhibitor of nuclear factor kappa-B kinase subunit beta (Homo sapiens, UniProt O14920); experiment: Inhibition of human IKKB
Chain of Inhibitor of nuclear factor kappa-B kinase subunit beta (O14920 whole entry): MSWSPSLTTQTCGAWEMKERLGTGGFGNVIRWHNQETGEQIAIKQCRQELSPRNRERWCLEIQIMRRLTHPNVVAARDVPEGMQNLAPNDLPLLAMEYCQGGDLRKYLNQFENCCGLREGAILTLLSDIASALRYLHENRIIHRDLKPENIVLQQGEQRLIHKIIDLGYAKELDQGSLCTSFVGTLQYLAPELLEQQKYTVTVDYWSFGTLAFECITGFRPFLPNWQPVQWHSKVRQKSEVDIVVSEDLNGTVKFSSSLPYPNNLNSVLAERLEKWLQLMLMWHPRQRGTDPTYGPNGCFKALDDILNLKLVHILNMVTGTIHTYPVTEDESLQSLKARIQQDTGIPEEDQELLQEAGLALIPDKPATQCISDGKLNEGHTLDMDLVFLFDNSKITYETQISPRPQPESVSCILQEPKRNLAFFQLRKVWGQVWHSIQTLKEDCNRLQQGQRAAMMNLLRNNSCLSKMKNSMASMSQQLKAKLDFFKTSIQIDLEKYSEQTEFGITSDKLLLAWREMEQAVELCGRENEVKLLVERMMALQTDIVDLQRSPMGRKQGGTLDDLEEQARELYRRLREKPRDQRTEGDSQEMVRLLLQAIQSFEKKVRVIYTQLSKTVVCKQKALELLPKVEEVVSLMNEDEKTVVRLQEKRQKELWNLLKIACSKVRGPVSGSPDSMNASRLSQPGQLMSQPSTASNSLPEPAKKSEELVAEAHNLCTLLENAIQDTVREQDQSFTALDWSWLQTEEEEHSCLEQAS

[24] = molecular target: T2, Cytochrome P450 2D6 (Homo sapiens, UniProt P10635); experiment: Inhibition of CYP2D6 in human liver microsomes using dextromethorphan as substrate incubated for 30 mins prior to substrate addition; format: ADME, Microsome
T2 sequence (P10635 whole entry): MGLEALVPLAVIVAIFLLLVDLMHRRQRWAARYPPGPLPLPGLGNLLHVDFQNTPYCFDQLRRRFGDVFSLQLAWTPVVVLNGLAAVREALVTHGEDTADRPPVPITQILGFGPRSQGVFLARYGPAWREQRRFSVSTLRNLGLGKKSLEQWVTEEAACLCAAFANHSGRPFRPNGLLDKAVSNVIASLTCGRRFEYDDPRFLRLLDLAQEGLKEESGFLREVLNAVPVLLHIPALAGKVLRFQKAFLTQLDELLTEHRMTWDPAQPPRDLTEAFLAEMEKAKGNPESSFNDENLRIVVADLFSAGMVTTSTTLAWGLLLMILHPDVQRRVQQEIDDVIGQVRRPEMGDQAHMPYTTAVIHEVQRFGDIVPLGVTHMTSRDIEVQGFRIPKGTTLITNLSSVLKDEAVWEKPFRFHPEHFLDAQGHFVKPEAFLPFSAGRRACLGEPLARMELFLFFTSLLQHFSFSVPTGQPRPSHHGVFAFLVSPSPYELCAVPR
Procedure, shortened: (§4)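 Tested against a panel of cytochrome P450 enzymes at compound concentrations up to 30 μM.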

[25] = molecular target: T2, Cytochrome P450 2D6; experiment: Inhibition of CYP2D6 in human liver microsomes co-incubated with dextromethorphan; format: ADME, Microsome; procedure, shortened: as §4
[26] = molecular target: T3, Cytochrome P450 3A4 (Homo sapiens, UniProt P08684); experiment: Inhibition of CYP3A4 in human liver microsomes using testosterone as substrate incubated for 30 mins prior to substrate addition; format: ADME, Microsome; procedure, shortened: as §4
T3 sequence (P08684 whole entry): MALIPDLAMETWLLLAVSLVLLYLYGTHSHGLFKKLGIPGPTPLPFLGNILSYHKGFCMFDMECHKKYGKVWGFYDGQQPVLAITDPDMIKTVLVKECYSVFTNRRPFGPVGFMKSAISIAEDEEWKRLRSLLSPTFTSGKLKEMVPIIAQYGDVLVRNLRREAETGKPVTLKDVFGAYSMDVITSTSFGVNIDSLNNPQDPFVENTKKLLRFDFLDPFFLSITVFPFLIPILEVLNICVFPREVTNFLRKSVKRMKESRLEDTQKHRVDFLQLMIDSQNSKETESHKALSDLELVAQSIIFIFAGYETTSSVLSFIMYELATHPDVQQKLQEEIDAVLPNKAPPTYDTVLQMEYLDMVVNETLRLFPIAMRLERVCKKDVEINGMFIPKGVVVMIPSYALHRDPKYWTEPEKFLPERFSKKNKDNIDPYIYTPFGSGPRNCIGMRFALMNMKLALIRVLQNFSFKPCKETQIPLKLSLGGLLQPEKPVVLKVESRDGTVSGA

[27] = molecular target: T4, Cytochrome P450 2C9 (Homo sapiens, UniProt P11712); experiment: Inhibition of CYP2C9 in human liver microsomes co-incubated with tolbutamide; format: ADME, Microsome; procedure, shortened: as §4
T4 sequence (P11712 whole entry): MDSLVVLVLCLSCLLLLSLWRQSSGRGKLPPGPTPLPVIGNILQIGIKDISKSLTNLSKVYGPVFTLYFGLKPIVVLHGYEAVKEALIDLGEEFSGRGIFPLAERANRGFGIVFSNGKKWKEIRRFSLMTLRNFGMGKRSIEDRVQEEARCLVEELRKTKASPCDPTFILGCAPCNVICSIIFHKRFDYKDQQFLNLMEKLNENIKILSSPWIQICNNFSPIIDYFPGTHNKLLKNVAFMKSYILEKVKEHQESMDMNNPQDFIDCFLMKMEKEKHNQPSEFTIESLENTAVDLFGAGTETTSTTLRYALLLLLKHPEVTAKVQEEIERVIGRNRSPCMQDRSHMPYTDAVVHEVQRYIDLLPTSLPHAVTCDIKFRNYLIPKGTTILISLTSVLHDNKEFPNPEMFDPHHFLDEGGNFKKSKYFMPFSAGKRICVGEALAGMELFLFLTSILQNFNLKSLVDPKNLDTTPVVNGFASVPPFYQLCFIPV

[28] = as §1; format: functional, cell-based; procedure, shortened: as §2
[29] = molecular target: T4, Cytochrome P450 2C9; experiment: Inhibition of CYP2C9 in human liver microsomes using tolbutamide as substrate incubated for 30 mins prior to substrate addition; format: ADME, Microsome; procedure, shortened: as §4
[30] = molecular target: T3, Cytochrome P450 3A4; experiment: Inhibition of CYP3A4 in human liver microsomes co-incubated with testosterone; format: ADME, Microsome; procedure, shortened: as §4

EC50 [2]	IC50 [3]	Structure (SMILES)	CC50 at 0.5 h [1]	also measured
20 µM	6 µM	CN1CCN(c2ccc(NC(=O)c3ccc(-c4ccc(Cl)cc4)o3)cc2)CC1		
1.4 µM	5.9 µM	Cc1cc(Cl)ccc1-c1ccc(C(=O)Nc2ccc(N3CCNCC3)cc2)o1	8.8 µM	
	15 µM	O=C(Nc1ccc(N2CCNCC2=O)cc1)c1ccc(-c2ccc(Cl)cc2)o1		
> 5 µM	> 20 µM	O=C(Nc1ccc(N2CCNCC2)cc1)c1ccc(-c2cccc(Cl)c2)o1	13 µM	
8 µM	22 µM	COc1ccc(-c2ccc(C(=O)Nc3ccc(N4CCNCC4)cc3)o2)cc1		
	> 20 µM	O=C(Nc1ccc(N2CCC(O)CC2)cc1)c1ccc(-c2ccc(Cl)cc2)o1		
5 µM	9 µM	O=C(Nc1ccc(N2CCNCC2)cc1)c1ccc(-c2ccc(Cl)cc2)s1	8 µM	
> 3.4 µM	6.7 µM	O=C(Nc1ccc(N2CCNCC2)c(F)c1)c1ccc(-c2ccc(Cl)cc2)o1	16 µM	
2 µM	5.5 µM	O=C(Nc1ccc(N2CCNCC2)cc1)c1ccc(-c2ccc(Cl)cc2)o1	> 10 µM	IC50 [10]: > 30 µM; IC50 [11]: 7.5 µM; IC50 [12]: > 30 µM; IC50 [13]: > 30 µM; IC50 [14]: > 30 µM; IC50 [15]: > 30 µM; IC50 [16]: > 30 µM; solubility [17]: > 20 µM; IC50 [18]: > 30 µM; IC50 [19]: > 30 µM; IC50 [20]: > 30 µM; IC50 [21]: 5 µM; IC50 [22]: > 30 µM; IC50 [23]: > 30 µM
1.6 µM	7.6 µM	O=C(Nc1ccc(N2CCNCC2)cc1)c1ccc(-c2ccc(Cl)cc2Cl)o1	8.1 µM	
> 7.7 µM	20 µM	O=C(Nc1ccc(N2CCNCC2)cc1)c1ccc(-c2ccc(C(F)(F)F)cc2)o1	> 15 µM	

More lines, now with the values behind:

Structure (SMILES)	EC50 [2]	IC50 [3]	CC50 at 0.5 h [1]	also measured
O=C(Nc1ccc(C2=CCNCC2)cc1)c1ccc(-c2ccc(Cl)cc2)o1	1.3 µM	2.1 µM	6.5 µM	
O=C(Nc1ccc(N2CCNCC2)cc1)c1ccc(-c2ccc(Cl)s2)o1	> 8 µM	6.9 µM	> 20 µM	
Cl.O=C(c1ccc(-c2ccc(Cl)cc2)o1)N(Cc1ccccn1)c1ccc(N2CCNCC2)cc1				AUC(0-t) at 6 h [4]: 2.3 µM·h
O=C(c1ccc(-c2ccc(Cl)cc2)o1)N(Cc1ccncc1)c1ccc(N2CCNCC2)cc1			> 8 µM	
CCN(C(=O)c1ccc(-c2ccc(Cl)cc2)o1)c1ccc(N2CCNCC2)cc1			> 8 µM	
Cn1ccnc1CN(C(=O)c1ccc(-c2ccc(Cl)cc2)o1)c1ccc(N2CCNCC2)cc1			> 20 µM	
CCCCN(C(=O)c1ccc(-c2ccc(Cl)cc2)o1)c1ccc(N2CCNCC2)cc1			19 µM	
O=C(Nc1ccc(N2CCNCC2)cc1C(F)(F)F)c1ccc(-c2ccc(Cl)cc2)o1	> 8 µM	> 20 µM	18 µM	
CC(C)N(C(=O)c1ccc(-c2ccc(Cl)cc2)o1)c1ccc(N2CCNCC2)cc1	2.7 µM	1.2 µM	> 20 µM	
CCCN(C(=O)c1ccc(-c2ccc(Cl)cc2)o1)c1ccc(N2CCNCC2)cc1			> 20 µM	
O=C(Nc1ccc(N2CCNCC2)cc1)c1ccc(-c2ccccc2Cl)o1	> 8 µM	8 µM	15 µM	
O=C(Nc1ccc(N2CCNCC2)cc1)c1cc(-c2ccc(Cl)cc2)on1	1.9 µM	7.5 µM	1 µM	
CN(C(=O)c1ccc(-c2ccc(Cl)cc2)o1)c1ccc(N2CCNCC2)cc1			> 20 µM	
O=C(Nc1ccc(N2CCNCC2)cc1)c1csc(-c2ccc(Cl)cc2)n1	0.9 µM	9.5 µM	0.9 µM	
O=C(c1ccc(-c2ccc(Cl)cc2)o1)N(Cc1ccccn1)c1ccc(N2CCNCC2)cc1 [listing 1 of 2 here]				inhibition [5]: Dose-dependent effect; inhibition [6]: Dose-dependent effect; inhibition [7]: Dose-dependent effect; inhibition [8]: Dose-dependent effect; inhibition [9]: > 50%
O=C(Nc1ccc(N2CCNCC2)cc1)c1cccc(-c2ccc(Cl)cc2)n1	3.9 µM	11 µM	> 10 µM	
O=C(c1ccc(-c2ccc(Cl)cc2)o1)N(Cc1ccccn1)c1ccc(N2CCNCC2)cc1 [listing 2 of 2 here]			> 20 µM	IC50 [24]: > 20 µM; IC50 [25]: > 20 µM; IC50 [26]: > 20 µM; IC50 [27]: > 20 µM; IC50 [28]: 2200 nM; IC50 [6]: 4.4 µM; IC50 [7]: 5.7 µM; IC50 [8]: 5.2 µM; IC50 [29]: > 30 µM; IC50 [30]: > 20 µM
